Here are results for 11 compounds from ChEMBL document CHEMBL1126945, “Synthesis and evaluation of 3-modified 1D-myo-inositols as inhibitors and substrates of phosphatidylinositol synthase and inhibitors of myo-inositol uptake by cells” (1993).

For assay [1], the target named is T1, CDP-diacylglycerol--inositol 3-phosphatidyltransferase (Mus musculus) (UniProt Q8VDP6).
T1 sequence (whole entry): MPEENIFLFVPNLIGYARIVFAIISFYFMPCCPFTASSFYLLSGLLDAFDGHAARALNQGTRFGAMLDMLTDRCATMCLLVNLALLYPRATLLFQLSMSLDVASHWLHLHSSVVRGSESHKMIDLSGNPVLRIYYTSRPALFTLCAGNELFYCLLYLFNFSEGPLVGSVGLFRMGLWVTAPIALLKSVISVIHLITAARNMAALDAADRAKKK
In words: Tested for inhibition of phosphatidylinositol synthase from mouse brain at 5 mM. The essentials:
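Mouse brain microsomal PtdIns synthase; incorporation of 0.5 mM myo-[2-³H]inositol into CHCl₃-soluble lipid at 37 °C with Tris-HCl pH 8.3, 48 mM MgCl₂, 0.5 mM CDP-dipalmitin, 0.25% Triton X-100, 5 mM analogue, 0.05 mg microsomal protein. Stopped at 20 min with HCl/MeOH and CHCl₃; organic phase scintillation counted. Averages of two or more determinations.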

Assay [2] deals with T1, CDP-diacylglycerol--inositol 3-phosphatidyltransferase (Mus musculus). In words: Tested as substrate of phosphatidylinositol synthase in mouse brain by measuring percent CMP formation compared with myo-inositol tested at 5 mM. Format: functional, tissue-based. The procedure, abridged:
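Mouse brain microsomes (12-day-old mice; 900g then 12000g pellet) as PtdIns synthase source. 37 °C, 50 mM Tris-HCl pH 8.3, 48 mM MgCl₂, 0.5 mM CDP-dipalmitin, 0.25% Triton X-100, 5 mM analogue or myo-inositol, 0.5 mg microsomal protein. Stopped in linear phase with CHCl₃-MeOH; aqueous CMP read at 280 nm. Expressed as % of myo-inositol; averages of two or more determinations.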

For assay [3], the species on record is Rattus norvegicus. In words: Tested for inhibition of myo-[3H]inositol uptake in F111 rat fibroblast cells at 5 mM. The format is functional. The essentials:
(§1)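 F111 rat fibroblasts grown overnight on coverslips in inositol-free DMEM with 10% dialyzed calf serum and 10 μM myo-inositol, washed, then incubated 120 min at 37 °C, 5% CO₂ in Krebs-Ringer (HEPES pH 7.4) with 10 μM myo-[³H]inositol and 5 mM analogue. Washed, lysed in 1% SDS; radioactivity counted and normalised to BCA protein.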

Assay [4] is filed under the species Rattus norvegicus. In words: Tested for inhibition of myo-inositol uptake in F111 rat fibroblast cells at 5 mM. Format: functional. The essentials: as §1
Assay [5] can be described thus: Michaelis-Menten constant was determined.

What is called inhibition is the relative decrease from the control value, in per cent. The low end stands for a response near the control, the high end for a response far below the control. A word on the Km: it is the concentration of substrate that gives half-maximal velocity.

Structures are written as SMILES.

As for `[N-]=[N+]=N[C@@H]1[C@H](O)[C@H](O)[C@@H](O)[C@@H](O)[C@@H]1O`, the inhibition in assay [1] came to 17%. The compound further gave a Formation in assay [2] of 1%.

As to `N[C@H]1[C@@H](O)[C@H](O)[C@H](O)[C@@H](O)[C@H]1O`, in assay [3], 5000 µM produced 87% inhibition. In addition, the inhibition in assay [1] turned out to be 19%. The compound further registered a Formation in assay [2] of 9%.

On to `O[C@@H]1[C@H](F)[C@@H](O)[C@@H](O)[C@H](O)[C@@H]1O`, for which the inhibition in assay [1] was 22%. The compound also registered a Formation in assay [2] of 28%.

The compound `O=C1[C@@H](O)[C@H](O)[C@@H](O)[C@H](O)[C@@H]1O` came in with an inhibition in assay [1] of 47%. The same compound registered a Formation in assay [2] of 7%.

The compound `O[C@H]1[C@@H](O)[C@H](O)C[C@H](O)[C@@H]1O` had an inhibition in assay [1] of 9%. Also, in assay [4], the inhibition at 5000 µM is 80%. This compound gave a Formation in assay [2] of 6%.

The compound `O[C@@H]1[C@@H](O)[C@H](O)[C@@H](Cl)[C@@H](O)[C@H]1O` yielded an inhibition in assay [1] of 30%. Further, the Formation in assay [2] is 1%.

As for `O[C@H]1[C@H](O)[C@@H](O)[C@H](O)[C@@H](O)[C@H]1O`, the Formation in assay [2] was 100%. In assay [5], the Km came out at 1500 µM.

As for `O[C@@H]1[C@@H](O)[C@@H](O)[C@@H](S)[C@@H](O)[C@@H]1O`, the inhibition in assay [1] was determined as 40%. Besides, the Formation in assay [2] was found to be 1.5%.

For `CO[C@H]1C[C@@H](O)[C@H](O)[C@H](O)[C@H]1O`, the inhibition in assay [1] amounted to 28%. Moreover, the Formation in assay [2] came out at 0%.

On to `CO[C@@H]1[C@H](O)[C@@H](O)[C@@H](O)[C@H](O)[C@@H]1N=[N+]=[N-]`, for which the inhibition in assay [1] was found to be 10%. In assay [2], this compound came in with a Formation of 0%.

`O[C@@H]1[C@@H](O)[C@H](O)[C@@H](F)[C@@H](O)[C@H]1O` had an inhibition at 5000 µM in assay [3] of 97%. Further, the inhibition in assay [1] stood at 37%. The same compound registered a Formation in assay [2] of 7%.
